Screen size: about 330,000 compounds; about 350 (0.11%) were called active.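 The calls were made as follows: active = activation more than six SD over the plate average, tested at 20 µM; inactive = the rest.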 The full list was thinned out, with actives kept by preference.
target: Apelin receptor (Homo sapiens) (UniProt P35414); assay: APJ activation via beta-arrestin recruitment – CHO-K1 cells, PathHunter beta-arrestin, luminescence, primary screen (AID 2520); conditions: at 20 µM, hits give high values, 0% DMSO wells, 100% apelin;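 also: 0% = DMSO alone and 100% = apelin-13 at 10 nM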
Sequence (P35414 whole entry, looked up): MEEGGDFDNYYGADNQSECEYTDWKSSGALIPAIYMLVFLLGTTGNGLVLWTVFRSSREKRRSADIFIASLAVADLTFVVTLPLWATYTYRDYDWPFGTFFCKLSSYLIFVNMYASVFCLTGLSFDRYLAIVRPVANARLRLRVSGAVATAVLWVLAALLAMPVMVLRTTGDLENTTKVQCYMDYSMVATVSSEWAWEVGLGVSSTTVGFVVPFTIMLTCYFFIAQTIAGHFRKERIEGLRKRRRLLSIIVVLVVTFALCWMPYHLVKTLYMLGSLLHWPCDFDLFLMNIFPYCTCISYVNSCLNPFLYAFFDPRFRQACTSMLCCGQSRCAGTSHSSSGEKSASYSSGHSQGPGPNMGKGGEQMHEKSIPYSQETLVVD
In short: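 Test system: CHO-K1 APJ beta-arrestin complementation cell line | Compound: Single test compound dose, 20 µM final, 1% DMSO | Incubation: Compound 90 min 25 °C, reagent 1 h | Measured by: beta-gal luminescence | Read-out basis: APJ–arrestin association signal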

activation, active:
CCCc1ccc(OCc2ccc(C(=O)N/N=C/c3cccc([N+](=O)[O-])c3)o2)c(OC)c1 47.7%
Cc1cc(C)c2[nH]c(=O)c(CN(Cc3ccccc3)C(=S)NCCCN(C)C)cc2c1 20.2%
CCOc1cc2[nH]c(=S)n(CCCN3CCCC3=O)c(=O)c2cc1OCC 23.3%
Nc1nc(-c2sc3nc4c(cc3c2N)CCCC4)nc(N2CCOCC2)n1 12.3%
COc1ccc(C(=O)O/N=C(\N)Cc2ccc(Cl)cc2Cl)cc1OC 11.8%
CCCCCCc1cc2cc(-c3nnc(-c4ccccc4)o3)c(=O)oc2cc1O 30.8%
O=C(CSc1nc(Nc2ccccc2)nc(N2CCOCC2)n1)Nc1cc(Cl)ccc1O 40.8%
COc1cc(NC(=O)C2=C(C)OCCS2)c(Cl)cc1C(=O)NCCN1CCN(C)CC1 18.9%

activation, inactive:
O=[N+]([O-])c1ccccc1N/N=C1\CCc2ccccc21 -0.52%
CCOC(=O)C1C(c2ccc(OC)c(OC)c2)c2c([nH][nH]c2=O)CC1(C)O (stereo unspecified) 0.0386%
COc1cc(C(=O)Nc2cc(C(F)(F)F)ccc2N2CCOCC2)ccc1O -3.45%
O=C(O)c1cccc2c1C(=O)N(C1CCCCC1)C2 -1.33%
O=C(COc1ccc(Cl)cc1)NCCSc1ccccc1 -1.87%
O=C(NCCc1ccc(Cl)cc1)C1CCCN1C(=O)NCc1ccccc1 (stereo unspecified) 0.456%
Cc1cccc2cc(CN(Cc3cccs3)C(=S)NCc3ccco3)c(=O)[nH]c12 -1.92%
Cc1ccc(NC(=O)CN(C)C(=O)c2cccc(S(=O)(=O)N3CCCC3)c2)cc1 -1.65%
Cc1ccc(NS(=O)(=O)c2c(C)[nH]c(C)c2C(=O)N2CCCCC2)c(C)c1 -0.00146%
N#CC1=C(N)N(c2ccc(F)cc2)C(=O)C1 -4.08%
CCOc1ccc(/C=C/C(=O)N(CC)CC(=O)NCc2cccs2)cc1OC 8.54%
O=C(O)C1CCCN1S(=O)(=O)c1ccc(Br)cc1 (stereo unspecified) -2.7%
COc1ccccc1NC(=O)C1=C(C)Nc2nc3ccccc3n2C1c1cccs1 (stereo unspecified) -1.44%
Cn1c(=O)cc(OCCCC(=O)N2CCN(c3ccccn3)CC2)c2ccccc21 -3.56%
CN1CCN(S(=O)(=O)c2ccc(Nc3ccc(F)cc3)nc2)CC1 7.91%
CCOC(=O)C1=C(CC)OC(N)=C(C#N)C1c1ccc(F)cc1F (stereo unspecified) -3.78%
COCn1c(C(O)c2ccccc2)cc2ccccc21 (stereo unspecified) -2.04%
Cc1csc(SCC(=O)N(c2ccccc2)C(C)C)n1 -5.06%
NS(=O)(=O)c1ccc(CCNC(=O)COC(=O)COc2cccc(C(F)(F)F)c2)cc1 -3.07%
CCCCN(CC)C(=O)CN(C)S(=O)(=O)c1cccc2nsnc12 -2.83%
O=C(Nc1nnc(C2CC2)s1)C1=NN(C2CCS(=O)(=O)C2)C(=O)CC1 (stereo unspecified) -2.11%
COc1ccc(S(=O)(=O)Nc2ccc(F)cc2)c(C)c1C -0.449%
Cc1c(CCC(=O)O)c(=O)oc2cc3occ(-c4ccccc4)c3cc12 -2.13%
N#Cc1cccc(NC(=O)COC(=O)c2ccccc2C(=O)c2ccc(Cl)c([N+](=O)[O-])c2)c1 -0.51%
COC(=O)C1C(=O)CC(C)(O)C(C(=O)OC)C1c1ccc2c(c1)OCO2 (stereo unspecified) 2.74%
COc1ccc2c(c1)N(C)/C(=C1/SC(=S)N(NC(C)=O)C1=O)S2 -1.51%
CCn1c(CSCc2c(Cl)cccc2Cl)n[nH]c1=S -4.78%
O=C(N/N=C\C1CC=CCC1)c1ccc(Br)o1 (stereo unspecified) 8.95%
COc1cccc(N(CC(=O)NC2CCCC2)C(=O)Cn2nnc(-c3ccc(C)o3)n2)c1 2.12%
O=C(OCC(=O)c1cccs1)c1ccc([N+](=O)[O-])o1 3.99%
O=C1CCC(=O)N1c1ccc(NCCc2ccccc2F)c([N+](=O)[O-])c1 -3.51%
CC1CN(C(=O)CCC(=O)NCCCN2CCC(Cc3ccccc3)CC2)c2cc(Cl)ccc2O1 (stereo unspecified) -4.59%
O=C(NC1CCCC1)C(NS(=O)(=O)c1ccc(Br)s1)c1ccccc1 (stereo unspecified) 1.83%
COc1ccc(N2CCN(C(=O)c3ccccc3NC(=O)C3=C(C)OCCS3)CC2)cc1 -4.76%
O=C(c1cnn2ccccc12)N1CCc2ccccc21 -0.0654%
O=C1NC(c2ccccc2)=NC1(Nc1ccccn1)C(F)(F)F (stereo unspecified) 1.8%
CCC(=O)Nc1c(C)n[nH]c1C -0.823%
COc1cc(NC(=O)COC(=O)c2cc(S(=O)(=O)N3CCOCC3)ccc2F)cc(OC)c1 -0.441%
COC(=O)c1ccc(COc2ccc(/C=N/NC(=O)C(=O)Nc3ccc(OC)cc3)cc2OC)o1 -4.37%
CN(CC(=O)NCCc1ccc(S(N)(=O)=O)cc1)CC(=O)Nc1ccc(Cl)cc1 -2.04%
COc1cccc(CSc2nc3nc(C)cc(C)n3n2)c1 -1.45%
CSc1cccc(NC(=S)N(C(C)C)C(C)c2ccccn2)c1 (stereo unspecified) 1.84%
COc1cccc2c(O)cc(=O)n(C)c12 -2.86%
CC1=C(C/C=C(\C)CCCC(C)CCCC(C)CCCC(C)C)C(=O)c2ccccc2C1=O (stereo unspecified) 16.4%
CCOC(=O)c1sc(=NC(=O)/C=C/c2cccs2)n(C)c1C -1.39%
CCOC(CNC(=O)C(=O)NCC(c1ccco1)N1CCN(c2ccc(OC)cc2)CC1)OCC (stereo unspecified) -4.81%
Cc1cccc(NC(=O)c2sc3nc(N4CCOCC4)c4c(c3c2N)CCCC4)c1 -11.8%
Cc1cc(C(=O)OCC(=O)N2C(C)CCCC2C)c2ccccc2n1 (stereo unspecified) -2.15%
CCc1nn(-c2cc(Oc3cccc4ccccc34)nc(-c3ccccc3)n2)c(N)c1C#N -3.92%
Cc1ccc(C)c(NC(=O)NNC(=O)c2ccc3ccccc3c2O)c1 10%
Fc1ccc(CNCc2ccc(Br)cc2)cc1 -1.03%
Cc1ccc(O/C=C2\OC(=O)c3ccccc32)cc1 -1.88%
CCc1ccc(CN2C(=O)c3ccccc3C2C(=O)NCC2CCCO2)cc1 (stereo unspecified) 1.09%
COc1cccc(N(CC(=O)NC2CCCC2)C(=O)Cn2nnc(-c3ccc(C)cc3)n2)c1 0.507%
COCC(=O)Nc1cc(C(=O)OC)cc(C(=O)OC)c1 -0.719%
COC(=O)c1ccc(C)c(NC(=O)C2CC(=O)N(C3CCCC(C)C3C)C2)c1 (stereo unspecified) -2.02%
CC(C)=CCCC(C)CN1CCC(n2nccc2NC(=O)c2ccccc2)CC1 (stereo unspecified) 1.47%
CN(C)S(=O)(=O)c1ccc(N/C=C(\[N+](=O)[O-])S(=O)(=O)c2ccccc2)cc1 -4.82%
COc1ccc(C)cc1NC(=O)CSc1nnc2ccc(-c3ccccn3)nn12 1.64%
Cc1ccc(N(C(=O)Cc2cccs2)C2C=CS(=O)(=O)C2)cc1Cl (stereo unspecified) -2.42%
CCCCCCCCCCCCC(NC(C)=O)(C(=O)OCC)C(=O)OCC -3.1%
O=S(=O)(/C=C/c1ccccc1)N1CCNCC1 -1.77%
CCc1ccc(N2CC(C(=O)NC3=NCCS3)CC2=O)cc1 (stereo unspecified) 10.1%
O=C(CCS(=O)(=O)c1ccc2c(c1)NC(=O)CS2)NCc1ccccc1Cl 0.174%
Cc1ccc(C(=O)O)cc1-c1ccc(/C=C2\SC(=O)N(CC(=O)Nc3ccc4c(c3)OCO4)C2=O)o1 0.103%
c1ccc(C2CCC(N3CCC(N4CCCCC4)CC3)CC2)cc1 (stereo unspecified) -3.04%
CCN1CN(Cc2ccccc2)CNC1=S -0.233%
Cc1cc(C)nc(NC2=NCC(=O)N2c2ccc(Cl)cc2)n1 -2.04%
COC(=O)Cc1cnc(NC(=O)CSc2nc(C(C)C)cc(=O)[nH]2)s1 -1.9%
Brc1ccc(CN2CC[C@H]3C=CCc4cccc(c43)C2)cc1 -1.27%
CCN1C(=O)c2cccc3c(S(=O)(=O)Nc4ccccc4O)ccc1c23 2.45%
O=C1C=CC(=O)N1c1ccc(N2CCCCC2)cc1 -5.18%
CC(C(=O)Nc1ccc(F)c(F)c1F)N1CCCCCC1 (stereo unspecified) -3.77%
Cc1ccc(-n2nc(N)c3c(=O)oc(N(C)C)nc32)cc1 -1.59%
CC(NC(=O)c1ccc(Cl)cc1)C(=O)N1CCCCC1 (stereo unspecified) 0.246%
COc1ccc(CNS(=O)(=O)c2cc(-c3cc(C)no3)ccc2C(C)C)cc1 0.556%
C=CCOc1ccccc1NC(=O)CN1C(=O)CNC1=O -2.49%
CCCN(c1ccc(C(C)C)cc1)S(=O)(=O)c1c(C)[nH]c(=O)[nH]c1=O -2.76%
COc1ccc(NC(=O)CSc2nncc(=O)n2N)cc1OC -6.25%
Cc1ccnc(SCCn2c(N(C)Cc3ccccc3)nc3c2c(=O)n(C)c(=O)n3C)n1 -0.694%
COC(=O)c1ccc(NC(=O)CSc2nnc(C3CC3)n2C)cc1 -3.11%
CN(C)c1ccc(C(CC(=O)O)C(=O)O)cc1 (stereo unspecified) -1.37%
O=C(CCCn1c(=O)c2sccc2n(CC(=O)NCC2CCCO2)c1=O)NCc1ccco1 (stereo unspecified) -4.48%
